# SIRT5 inh: blocks human SIRT5 desuccinylation of peptide; Q9NXA8; 1.1% of 330,000 active; inhibition, % at 15 µM; Purified SirT5, succinyl-peptide AMC, trypsin-coupled fluorescence; in the data active = inhibition above about 15%; inconclusive = no clear call, values can overlap the other calls
# DENV2 CPE rescue: protects cells from dengue virus 2 cytopathic effect; DENV2-infected cells, cytopathic effect rescue, plate reader; CPE inhibition, % at 9.99 µM; 1.7% of 350,000 active; in the data active = CPE inhibition above about 20%, passing the limit was not always enough; inconclusive = no clear call, values can overlap the other calls; tested in BHK-21 cells
# E-selectin induc: induces E-selectin expression in human endothelial cells; HUVEC E-selectin immunofluorescence imaging; normalized: neutral wells 0, TNF-alpha wells 100; activation, % at 7.58 µM; 0.37% of 260,000 active; AID 686992;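 active = mean E-selectin-positive cell signal at least 10% of the positive control, reached in at least 60% of replicates, without over 20% cell loss; inconclusive = no rule given, readout overlaps actives, possibly toxicity-flagged; inactive = the rest, including those meeting only one limit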
#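 material = human umbilical vein endothelial cells (HUVEC), E-selectin induction | quantity = 3,000 cells/well | medium = EGM-2 growth medium on 0.1% gelatin-coated wells | technique = immunofluorescence imaging | read-out basis = % PE-positive cells | control set = TNF-alpha positive control, DMSO neutral control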
# Numbers stand for hits; - = inactive; ? = inconclusive; . = no result shown; ! = not active in a repeat. Shown are actives, neighbours in structure and some others; about 2.9% of the full set was active somewhere.
SMILES,SIRT5 inh,DENV2 CPE rescue,E-selectin induc
COc1ccc(CN(C)C[C@H]2Oc3ccc(NS(=O)(=O)c4ccccc4)cc3CC(=O)N([C@@H](C)CO)C[C@@H]2C)cc1,17,-,-
C[C@@H]1CN([C@@H](C)CO)C(=O)c2cc(NC(=O)Cn3cnnn3)ccc2O[C@@H]1CN(C)S(=O)(=O)c1cccs1,-,-,-
CC1CCCC(C)N1C(=O)COC(=O)c1cccc(S(=O)(=O)N(C)c2ccccc2)c1 (stereo not drawn),-,-,-
COc1ccc2nc(C)cc(SCC(=O)N/N=C/c3ccco3)c2c1,-,-,-
CC(C)N(C(=O)[C@H]1C[C@H](CC(=O)NCc2cccc(C(F)(F)F)c2)C(=O)N2CCc3c([nH]c4cc(CCC(=O)N(C)C)ccc34)[C@]12C)C(C)C,23.7,-,.
CCOc1ccc(CNC(=O)CCCC(=O)n2ncc3cc(C)ccc32)cc1,15.0,-,-
Cc1ccc(C(=O)N2CCN(c3ccc4c(c3)C3CC4CCN3C(=O)OCc3ccccc3)CC2)cc1 (stereo not drawn),-,-,-
O=C(C1CC1)N1CC(=O)N2[C@@H](CO)[C@H](c3ccc(C#CCc4ccccc4)cc3)[C@@H]2C1,-,45,-
O=C(CN1CCOCC1)N1CCCCN2[C@@H](CO)[C@H](c3ccc(C#Cc4ccccc4F)cc3)[C@@H]2C1,.,.,-
C[C@@H]1CN([C@@H](C)CO)S(=O)(=O)c2ccc(C#Cc3ccccc3)cc2O[C@H]1CN(C)S(C)(=O)=O,-,26.5,-
OC[C@H]1[C@H](c2ccccc2)C2(CN(Cc3ccncc3)C2)N1Cc1ccncc1,-,-,-
O=C(Cn1cnc2c(nnn2-c2ccccc2)c1=O)NCC1CCCO1 (stereo not drawn),-,-,-
COCCNC(C)C(=O)C12CC3CC(CC(C3)C1)C2 (stereo not drawn),-,-,.
Cc1ccc(S(=O)(=O)Nc2ccc3c(c2)C(=O)N(C)[C@@H]2CC[C@H](CC(=O)O)O[C@@H]2CO3)cc1,-,-,-
CCOc1ccccc1N(CC(=O)Nc1ccc(OC)cc1)S(=O)(=O)c1ccccc1,-,28,-
CCC/C(O)=C1\C(=O)CC(c2ccccc2)CC1=NCCc1c(C)[nH]c2ccccc12 (stereo not drawn),-,-,-
COc1ccc(C(=O)OCCN2CCCCC2)cc1,25,.,.
COc1ccccc1NC(=S)N1CCCCCC1,-,-,65
O=C(C[C@@H]1CC[C@H](NC(=O)c2ccc3c(c2)OCO3)[C@@H](CO)O1)NCc1ccc(F)cc1,-,32!,-
O=C(Cc1cccc(C(F)(F)F)c1)OCC(=O)N1CCN(S(=O)(=O)c2ccc(Cl)cc2)CC1,-,-,.
C[C@H](CO)N1C[C@H](C)[C@@H](CN(C)Cc2ccc(-c3ccccc3)cc2)Oc2c(NC(=O)c3nc4ccccc4s3)cccc2C1=O,-,-,-
COc1ccc2[nH]c(=O)c(C(c3nnnn3CC3CCCO3)N3CCCCC3)cc2c1 (stereo not drawn),-,-,.
O=C(CCCc1c[nH]c2ccccc12)NCCc1c[nH]c2ccccc12,-,-,.
COc1ccc(COCC23N=C4SCc5ccccc5C(=O)N4[C@H](c4ccccc4O2)[C@H]3CO[Si](C)(C)C(C)(C)C)cc1,-,27.9,.
CCCC(=O)Nc1ccc2c(c1)C(=O)N(C)[C@@H]1CC[C@H](CC(=O)NCCOC)O[C@@H]1CO2,.,-,-
SMILES,SIRT5 inh,DENV2 CPE rescue,E-selectin induc
C[C@H]1CCCCO[C@H](CN(C)C(=O)Nc2ccccc2)[C@@H](C)CN([C@@H](C)CO)C(=O)c2cc(NS(=O)(=O)c3ccccc3)ccc2O1,-,-,.
COc1ccccc1NC(=O)C(=O)NCCC1CCCCN1S(=O)(=O)c1ccccc1 (stereo not drawn),-,-,-
O=C(OC1CCOC1=O)c1ccc(N2CCCC2)c([N+](=O)[O-])c1 (stereo not drawn),-,-,-
O=C(O)c1cccc(-n2cccc2/C=C\[N+](=O)[O-])c1,-,-,.
O=C(C[C@H]1CC[C@@H](NC(=O)Nc2ccc3c(c2)OCO3)[C@H](CO)O1)NCc1ccc2c(c1)OCO2,-,-,-
C[C@@H]1CCCCO[C@@H](CN(C)C(=O)Nc2ccccc2)[C@H](C)CN([C@@H](C)CO)C(=O)c2cc(NS(=O)(=O)c3ccccc3)ccc2O1,-,-,.
Cc1ccc(S(=O)(=O)NC(=O)Nc2ccc(Cl)cn2)cc1,-,-,.
O=C(CCc1nnc(CCCCc2ccccc2)o1)NCCC1CCCCO1 (stereo not drawn),-,-,.
COc1cccc(C#Cc2cnc3c(c2)C(=O)N([C@H](C)CO)C[C@H](C)[C@@H](CN(C)C(C)=O)O3)c1,.,24,-
Nc1nc2ccccc2n1Cc1ccc(Cl)c(Cl)c1,-,33.4,.
Cc1cccc(N2NC(=O)/C(=C/c3ccc(-c4ccc(Cl)c(C(=O)O)c4)o3)C2=O)c1,15.7,-,-
C/C=C/c1ccc([C@H]2[C@@H](CO)N3CCCCN(C(=O)Nc4ccc(OC)cc4)C[C@H]23)cc1,-,-,-
COc1ccccc1N(C(=O)NCc1ccccc1)C1=NCC(C)S1 (stereo not drawn),-,-,-
CN(C)c1ccc(C=c2c3ccccc3n3c2cc(-c2ccc(Cl)cc2)[n+]3C)cc1,-,-,122
OC1COC(OCc2ccccc2)C(O)C1O (stereo not drawn),-,-,.
Cc1cc(C)c2nc(N3CCN(C(=O)c4cccs4)CC3)sc2c1,-,-,.
